Measurements as given in ChEMBL document CHEMBL2176886, “Anti-AIDS agents 90. novel C-28 modified bevirimat analogues as potent HIV maturation inhibitors” (J Med Chem, 2012).
pIC50: −log10 of the molar value. The source made the active and inactive calls. The calls are words filed in the database; no cut-off is given here.

How the values were obtained:
[1] = Therapeutic index, ratio of CC50 for human MT4 cells to IC50 for HIV-1 NL4-3; assay type: cell-based; conditions: read-out: Ratio CC50/IC50
Procedure, shortened: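 TI calculated as CC50 (mock-infected MT-4 growth, 2 days) divided by IC50 (HIV-1 NL4-3 replication in MT-4 cells, p24 ELISA at day 4).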

[2] = system: Human immunodeficiency virus 1; assay: Antiviral activity against HIV1 NL4-3 infected in human MT4 cells assessed as p24 antigen level after 4 days by ELISA; assay type: functional, organism-based; conditions: Human immunodeficiency virus 1, NL4-3, MT4, 96 h
Procedure, shortened: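 MT-4 cells infected with HIV-1 NL4-3 variants at MOI 0.01; supernatants harvested day 4 post-infection for p24 antigen capture ELISA. IC50 is the concentration inhibiting replication by 50%; values are averages of at least three separate experiments.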

[3] = system: Human immunodeficiency virus 1; assay: Antiviral activity against HIV1 infected in human TZM-bl cells assessed as reduction of viral entry after 48 hrs by luciferase reporter gene assay; assay type: functional, organism-based
Procedure, shortened: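 Single-round infection of TZM-bl cells (HeLa clone expressing CD4/CCR5 with HIV-1 LTR-driven firefly luciferase) with HIV-1 at 200 TCID50 mixed with test samples. After 48 h, medium was replaced with Bright-Glo reagent and luminescence read. IC50 is the concentration giving 50% RLU reduction versus virus-control wells after background subtraction.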

[4] = system: Human immunodeficiency virus 1; assay: Antiviral activity against HIV1 infected in human TZM-bl cells assessed as reduction of viral […] after 48 hrs by luciferase reporter gene assay; assay type: functional, organism-based
Procedure, shortened: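 Single-round infection of TZM-bl cells (HeLa clone expressing CD4 and CCR5, HIV-1 LTR-driven firefly luciferase) with HIV-1 at 200 TCID50 mixed with samples. Luminescence read after 48 h. IC50 is the concentration giving 50% lower RLU than virus control wells, after subtracting background RLU.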

MT4 = assay: Cytotoxicity against human MT4 cells after 2 days; assay type: cell-based; conditions: mt4, 48 h
[5] = system: Human immunodeficiency virus 1; assay: Antiviral activity against HIV1 NL4-3 infected in human MT4 cells assessed as p24 antigen level at 10 uM after 4 days by ELISA; assay type: functional, organism-based

Row | SMILES | selectivity ratio [1] | pIC50 [2] | Activity [3] | Activity [4] | CC50 (MT4) [nM] | Activity [5]
1 | C=C(C)[C@@H]1CC[C@]2(C(=O)OCCCCCC)CC[C@]3(C)[C@H](CC[C@@H]4[C@@]5(C)CC[C@H](OC(=O)CC(C)(C)C(=O)O)C(C)(C)[C@@H]5CC[C@]43C)[C@@H]12 | 8.3 | 5.74 | inactive | Active | 14800 | –
2 | C=C(C)[C@@H]1CC[C@]2(C(=O)O)CC[C@]3(C)[C@H](CC[C@@H]4[C@@]5(C)CC[C@H](OCOC)C(C)(C)[C@@H]5CC[C@]43C)[C@@H]12 | – | – | inactive | – | – | inactive
3 | C=C(C)[C@@H]1CC[C@]2(C(=O)OCOC)CC[C@]3(C)[C@H](CC[C@@H]4[C@@]5(C)CC[C@H](O)C(C)(C)[C@@H]5CC[C@]43C)[C@@H]12 | – | – | inactive | – | – | inactive
4 | C=C(C)[C@@H]1CC[C@]2(C(=O)N3CCN(CCCCC(=O)O)CC3)CC[C@]3(C)[C@H](CC[C@@H]4[C@@]5(C)CC[C@H](O)C(C)(C)[C@@H]5CC[C@]43C)[C@@H]12 | – | – | inactive | – | – | inactive
5 | C=C(C)[C@@H]1CC[C@]2(C(=O)OCCOCCOCCOCCOC(=O)CC(C)(C)C(=O)O)CC[C@]3(C)[C@H](CC[C@@H]4[C@@]5(C)CC[C@H](OC(=O)CC(C)(C)C(=O)O)C(C)(C)[C@@H]5CC[C@]43C)[C@@H]12 | 111 | 7.10 | inactive | – | 8900 | –
6 | C=C(C)[C@@H]1CC[C@]2(C(=O)OCCC)CC[C@]3(C)[C@H](CC[C@@H]4[C@@]5(C)CC[C@H](OC(=O)CC(C)(C)C(=O)O)C(C)(C)[C@@H]5CC[C@]43C)[C@@H]12 | 118 | 7.06 | inactive | Active | 10400 | –
7 | C=C(C)[C@@H]1CC[C@]2(C(=O)OCOCCOC)CC[C@]3(C)[C@H](CC[C@@H]4[C@@]5(C)CC[C@H](O)C(C)(C)[C@@H]5CC[C@]43C)[C@@H]12 | – | – | inactive | – | – | inactive
8 | C=C(C)[C@@H]1CC[C@]2(C(=O)OCCCCCC)CC[C@]3(C)[C@H](CC[C@@H]4[C@@]5(C)CC[C@H](O)C(C)(C)[C@@H]5CC[C@]43C)[C@@H]12 | – | – | inactive | Active | – | inactive
9 | C=C(C)[C@@H]1CC[C@]2(C(=O)N3CCN(CCCC(=O)O)CC3)CC[C@]3(C)[C@H](CC[C@@H]4[C@@]5(C)CC[C@H](O)C(C)(C)[C@@H]5CC[C@]43C)[C@@H]12 | – | – | inactive | – | – | inactive
10 | C=C(C)[C@@H]1CC[C@]2(C(=O)N3CCC(CCCC(=O)NCCCN4CCOCC4)CC3)CC[C@]3(C)[C@H](CC[C@@H]4[C@@]5(C)CC[C@H](O)C(C)(C)[C@@H]5CC[C@]43C)[C@@H]12 | – | – | inactive | – | – | inactive
11 | C=C(C)[C@@H]1CC[C@]2(C(=O)OCCC)CC[C@]3(C)[C@H](CC[C@@H]4[C@@]5(C)CC[C@H](O)C(C)(C)[C@@H]5CC[C@]43C)[C@@H]12 | – | – | inactive | Active | – | inactive
12 | C=C(C)[C@@H]1CC[C@]2(C(=O)OCOC)CC[C@]3(C)[C@H](CC[C@@H]4[C@@]5(C)CC[C@H](OC(=O)CC(C)(C)C(=O)O)C(C)(C)[C@@H]5CC[C@]43C)[C@@H]12 | 70.9 | 6.77 | inactive | – | 12400 | –
13 | C=C(C)[C@@H]1CC[C@]2(C(=O)N3CCC(CCCC(=O)NC)CC3)CC[C@]3(C)[C@H](CC[C@@H]4[C@@]5(C)CC[C@H](O)C(C)(C)[C@@H]5CC[C@]43C)[C@@H]12 | – | – | inactive | – | – | inactive
14 | C=C(C)[C@@H]1CC[C@]2(C(=O)OCCCCCCCC)CC[C@]3(C)[C@H](CC[C@@H]4[C@@]5(C)CC[C@H](O)C(C)(C)[C@@H]5CC[C@]43C)[C@@H]12 | – | – | inactive | – | – | inactive
15 | C=C(C)[C@@H]1CC[C@]2(C(=O)N3CCC(CCCC(=O)N4CCOCC4)CC3)CC[C@]3(C)[C@H](CC[C@@H]4[C@@]5(C)CC[C@H](OC(=O)CC(C)(C)C(=O)O)C(C)(C)[C@@H]5CC[C@]43C)[C@@H]12 | 156 | 7.15 | inactive | – | 10900 | –
16 | C=C(C)[C@@H]1CC[C@]2(C(=O)N3CCC(CCCC(=O)NC)CC3)CC[C@]3(C)[C@H](CC[C@@H]4[C@@]5(C)CC[C@H](OC(=O)CC(C)(C)C(=O)O)C(C)(C)[C@@H]5CC[C@]43C)[C@@H]12 | > 55.5 | 6.62 | inactive | – | > 13300 | –

Row | SMILES | selectivity ratio [1] | pIC50 [2] | Activity [3] | Activity [4] | CC50 (MT4) [nM] | Activity [5]
17 | C=C(C)[C@@H]1CC[C@]2(C(=O)OCOC)CC[C@]3(C)[C@H](CC[C@@H]4[C@@]5(C)CC[C@H](OCOC)C(C)(C)[C@@H]5CC[C@]43C)[C@@H]12 | – | – | inactive | – | – | inactive
18 | C=C(C)[C@@H]1CC[C@]2(C(=O)OCOCCOC)CC[C@]3(C)[C@H](CC[C@@H]4[C@@]5(C)CC[C@H](OCOCCOC)C(C)(C)[C@@H]5CC[C@]43C)[C@@H]12 | – | – | inactive | – | – | inactive
19 | C=C(C)[C@@H]1CC[C@]2(C(=O)N3CCC(CCCC(=O)NCCN4CCOCC4)CC3)CC[C@]3(C)[C@H](CC[C@@H]4[C@@]5(C)CC[C@H](O)C(C)(C)[C@@H]5CC[C@]43C)[C@@H]12 | – | – | inactive | – | – | inactive
20 | C=C(C)[C@@H]1CC[C@]2(C(=O)OCCCCCCCC)CC[C@]3(C)[C@H](CC[C@@H]4[C@@]5(C)CC[C@H](OC(=O)CC(C)(C)C(=O)O)C(C)(C)[C@@H]5CC[C@]43C)[C@@H]12 | – | – | inactive | – | – | inactive
21 | C=C(C)[C@@H]1CC[C@]2(C(=O)ON3C(=O)CCC3=O)CC[C@]3(C)[C@H](CC[C@@H]4[C@@]5(C)CC[C@H](O)C(C)(C)[C@@H]5CC[C@]43C)[C@@H]12 | – | – | inactive | – | – | inactive
22 | C=C(C)[C@@H]1CC[C@]2(C(=O)OCCCCCC(=O)OCC)CC[C@]3(C)[C@H](CC[C@@H]4[C@@]5(C)CC[C@H](OC(=O)CC(C)(C)C(=O)O)C(C)(C)[C@@H]5CC[C@]43C)[C@@H]12 | 154 | 7.25 | inactive | Active | 8600 | –
23 | C=C(C)[C@@H]1CC[C@]2(C(=O)OCCCc3ccccc3)CC[C@]3(C)[C@H](CC[C@@H]4[C@@]5(C)CC[C@H](O)C(C)(C)[C@@H]5CC[C@]43C)[C@@H]12 | – | – | inactive | – | – | inactive
24 | C=C(C)[C@@H]1CC[C@]2(C(=O)ON3C(=O)CCC3=O)CC[C@]3(C)[C@H](CC[C@@H]4[C@@]5(C)CC[C@H](OC(=O)CC(C)(C)C(=O)O)C(C)(C)[C@@H]5CC[C@]43C)[C@@H]12 | 86.2 | 6.89 | inactive | – | 11000 | –
25 | C#CCOC(=O)[C@]12CC[C@@H](C(=C)C)[C@@H]1[C@H]1CC[C@@H]3[C@@]4(C)CC[C@H](O)C(C)(C)[C@@H]4CC[C@@]3(C)[C@]1(C)CC2 | – | – | inactive | – | – | inactive
26 | C=C(C)[C@@H]1CC[C@]2(C(=O)O)CC[C@]3(C)[C@H](CC[C@@H]4[C@@]5(C)CC[C@H](O)C(C)(C)[C@@H]5CC[C@]43C)[C@@H]12 | – | – | Active | – | – | –
27 | C=C(C)[C@@H]1CC[C@]2(C(=O)OCCCCCC(=O)OCC)CC[C@]3(C)[C@H](CC[C@@H]4[C@@]5(C)CC[C@H](O)C(C)(C)[C@@H]5CC[C@]43C)[C@@H]12 | – | – | inactive | – | – | inactive
28 | C=C(C)[C@@H]1CC[C@]2(C(=O)O)CC[C@]3(C)[C@H](CC[C@@H]4[C@@]5(C)CC[C@H](OCOCCOC)C(C)(C)[C@@H]5CC[C@]43C)[C@@H]12 | – | – | inactive | – | – | inactive
29 | C=C(C)[C@@H]1CC[C@]2(C(=O)N3CCC(CCCC(=O)N4CCOCC4)CC3)CC[C@]3(C)[C@H](CC[C@@H]4[C@@]5(C)CC[C@H](O)C(C)(C)[C@@H]5CC[C@]43C)[C@@H]12 | – | – | inactive | – | – | inactive
30 | C#CCOC(=O)[C@]12CC[C@@H](C(=C)C)[C@@H]1[C@H]1CC[C@@H]3[C@@]4(C)CC[C@H](OC(=O)CC(C)(C)C(=O)O)C(C)(C)[C@@H]4CC[C@@]3(C)[C@]1(C)CC2 | 226 | 7.17 | inactive | – | 15300 | –
31 | C=C(C)[C@@H]1CC[C@]2(C(=O)OCc3cn([C@H]4C[C@H](n5cc(C)c(=O)[nH]c5=O)O[C@@H]4CO)nn3)CC[C@]3(C)[C@H](CC[C@@H]4[C@@]5(C)CC[C@H](OC(=O)CC(C)(C)C(=O)O)C(C)(C)[C@@H]5CC[C@]43C)[C@@H]12 | 101 | 7.00 | inactive | – | 11000 | –
32 | C=C(C)[C@@H]1CC[C@]2(C(=O)OCCOCCOCCOCCO)CC[C@]3(C)[C@H](CC[C@@H]4[C@@]5(C)CC[C@H](O)C(C)(C)[C@@H]5CC[C@]43C)[C@@H]12 | – | – | inactive | – | – | inactive
